According to ChEMBL document CHEMBL3785089, “Design and Synthesis of Irreversible Analogues of Bardoxolone Methyl for the Identification of Pharmacologically Relevant Targets and Interaction Sites” (J Med Chem, 2016):
Values belong to the compound of their own block, whether it stands above or below them. Calls of active or inactive are those of the source. No cut-off for these calls is given here.

Key:
[1] = biological target: Kelch-like ECH-associated protein 1 (Mus musculus) (UniProt Q9Z2X8); experiment: Binding affinity to recombinant mouse poly His-tagged Keap1 expressed in Escherichia coli assessed as chemical modification of Cys-288 residue incubated up to 24 hrs by LC-MS/MS analysis
Chain of Kelch-like ECH-associated protein 1 (Mus musculus) (Q9Z2X8 whole entry): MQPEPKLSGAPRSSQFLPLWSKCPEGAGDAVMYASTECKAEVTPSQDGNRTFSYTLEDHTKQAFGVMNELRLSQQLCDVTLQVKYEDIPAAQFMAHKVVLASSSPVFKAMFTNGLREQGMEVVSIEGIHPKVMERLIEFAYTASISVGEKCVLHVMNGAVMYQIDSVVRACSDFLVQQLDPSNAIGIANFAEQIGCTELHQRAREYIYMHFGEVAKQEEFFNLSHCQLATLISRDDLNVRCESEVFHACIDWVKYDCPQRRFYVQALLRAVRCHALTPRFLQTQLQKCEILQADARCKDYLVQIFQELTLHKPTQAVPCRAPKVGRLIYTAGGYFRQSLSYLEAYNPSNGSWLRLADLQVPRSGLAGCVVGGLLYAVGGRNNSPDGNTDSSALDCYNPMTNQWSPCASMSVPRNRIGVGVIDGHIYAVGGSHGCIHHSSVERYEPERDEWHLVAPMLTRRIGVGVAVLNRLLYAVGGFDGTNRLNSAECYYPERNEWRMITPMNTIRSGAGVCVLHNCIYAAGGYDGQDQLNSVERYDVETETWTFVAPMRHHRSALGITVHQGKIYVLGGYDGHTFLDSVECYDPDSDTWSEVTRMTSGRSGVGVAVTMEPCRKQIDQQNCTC
Method in brief: (§1)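 Recombinant His-tagged protein (human GSTP1 or mouse Keap1) purified by nickel affinity and incubated on-bead with the stated molar excess of compound for up to 24 h, pH 8.4, 37 °C. Free cysteines capped with 55 mM iodoacetamide for 15 min, trypsin digest overnight at 37 °C, LC-MS/MS detection of adduct mass shifts on peptide y/b ions.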

[2] = Thiol reactivity using beta-mercaptoethanol assessed as chemical shifts in presence of triethylamine at 25 degC by NMR spectroscopy
[3] = Thiol reactivity using N-acetyl cysteine assessed as chemical shifts at 25 degC by NMR spectroscopy
[4] = biological target: T1, Nuclear factor erythroid 2-related factor 2 (Rattus norvegicus) (UniProt O54968); experiment: Induction of NRF2 activation in rat H42E cells expressing ARE8L assessed as reporter transgene activity after 24 hrs by luminescence assay; format: cell-based
T1 sequence (whole entry): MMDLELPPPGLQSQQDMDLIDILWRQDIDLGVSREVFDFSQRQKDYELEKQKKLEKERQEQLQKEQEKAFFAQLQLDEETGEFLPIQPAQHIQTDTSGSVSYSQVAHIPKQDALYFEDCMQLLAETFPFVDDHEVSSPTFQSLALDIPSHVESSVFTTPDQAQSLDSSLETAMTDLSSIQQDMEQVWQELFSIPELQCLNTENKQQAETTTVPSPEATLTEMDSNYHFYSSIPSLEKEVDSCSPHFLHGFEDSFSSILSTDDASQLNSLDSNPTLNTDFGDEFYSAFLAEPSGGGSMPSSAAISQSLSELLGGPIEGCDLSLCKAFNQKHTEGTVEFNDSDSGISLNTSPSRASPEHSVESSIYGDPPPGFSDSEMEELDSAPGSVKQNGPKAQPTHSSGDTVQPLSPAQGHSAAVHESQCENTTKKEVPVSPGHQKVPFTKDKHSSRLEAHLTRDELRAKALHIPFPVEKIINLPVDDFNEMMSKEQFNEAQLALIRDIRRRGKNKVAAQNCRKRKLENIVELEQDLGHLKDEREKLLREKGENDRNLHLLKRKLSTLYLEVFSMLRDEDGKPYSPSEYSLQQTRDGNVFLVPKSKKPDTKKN
Method in brief: (§2)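 Reporter cells (H4IIE-ARE8L) exposed 24 h to compounds at 0.5% DMSO. Cells washed in PBS, then given 150 µg/mL D-luciferin in PBS for 5 min before reading luminescence. Signal normalised to vehicle-treated cells. The concentration giving a 2-fold rise in reporter activity (CD) was taken from the concentration-response data. Mean ± S.D., n=4.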

[5] = biological target: Kelch-like ECH-associated protein 1 (Mus musculus) (UniProt Q9Z2X8); experiment: Binding affinity to mouse V5-tagged Keap1 expressed in HEK293T cells assessed as chemical modification of Cys-434 residue at 100 uM incubated for by LC-MS/MS analysis; format: cell-based; settings: HEK-293T
Method in brief: (§3)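 Mouse Keap1-V5 expressed ectopically in HEK293T cells; cells exposed to 100 µM compound for 1 h. Keap1-V5 immunopurified from lysates, free cysteines capped with iodoacetamide, trypsin-digested overnight at 37 °C, then LC-MS/MS. Modification frequency per cysteine from n=4 independent experiments.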

[6] = biological target: Kelch-like ECH-associated protein 1 (Mus musculus) (UniProt Q9Z2X8); experiment: Binding affinity to mouse V5-tagged Keap1 expressed in HEK293T cells assessed as chemical modification of Cys-257 residue at 100 uM incubated for by LC-MS/MS analysis; format: cell-based; settings: HEK-293T; method in brief: as §3
[7] = biological target: Kelch-like ECH-associated protein 1 (Mus musculus) (UniProt Q9Z2X8); experiment: Binding affinity to mouse V5-tagged Keap1 expressed in HEK293T cells assessed as chemical modification of Cys-489 residue at 100 uM incubated for by LC-MS/MS analysis; format: cell-based; settings: HEK-293T; method in brief: as §3
[8] = biological target: Kelch-like ECH-associated protein 1 (Mus musculus) (UniProt Q9Z2X8); experiment: Binding affinity to recombinant mouse poly His-tagged Keap1 expressed in Escherichia coli assessed as chemical modification of Cys-257 residue incubated up to 24 hrs by LC-MS/MS analysis; method in brief: as §1
[9] = biological target: Kelch-like ECH-associated protein 1 (Mus musculus) (UniProt Q9Z2X8); experiment: Binding affinity to mouse V5-tagged Keap1 expressed in HEK293T cells assessed as chemical modification of Cys-273 residue at 100 uM incubated for by LC-MS/MS analysis; format: cell-based; settings: HEK-293T; method in brief: as §3
[10] = Thiol reactivity using beta-mercaptoethanol assessed as chemical shifts at 25 degC by NMR spectroscopy
[11] = biological target: Glutathione S-transferase P (Homo sapiens) (UniProt P09211); experiment: Binding affinity to recombinant human poly His-tagged GSTP1 expressed in Escherichia coli assessed as chemical modification at Cys-47 at 100:1 compound:protein molar ratio after 24 hrs by LC-MS/MS analysis; method in brief: as §1
Chain of Glutathione S-transferase P (Homo sapiens) (P09211 2-210 limits assumed): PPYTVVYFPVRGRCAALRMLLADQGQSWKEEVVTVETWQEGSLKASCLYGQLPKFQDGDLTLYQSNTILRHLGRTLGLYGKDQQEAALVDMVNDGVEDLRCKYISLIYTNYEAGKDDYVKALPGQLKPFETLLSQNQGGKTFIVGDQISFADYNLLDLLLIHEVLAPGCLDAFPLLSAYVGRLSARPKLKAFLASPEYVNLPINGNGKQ

[12] = biological target: Kelch-like ECH-associated protein 1 (Mus musculus) (UniProt Q9Z2X8); experiment: Binding affinity to recombinant mouse poly His-tagged Keap1 expressed in Escherichia coli assessed as chemical modification of Cys-434 residue incubated up to 24 hrs by LC-MS/MS analysis; method in brief: as §1
[13] = biological target: Glutathione S-transferase P (Homo sapiens) (UniProt P09211); experiment: Binding affinity to recombinant human poly His-tagged GSTP1 expressed in Escherichia coli assessed as chemical modification of Cys-47 residue at 1:1 compound:protein molar ratio after 24 hrs by LC-MS/MS analysis in presence of methyl 2-cyano-3,12-dioxooleana-1,9(11)-dien-28-oate
Method in brief: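 Competition format. His-tagged human GSTP1 was held on-bead at pH 8.4, 37 °C and pre-incubated 1 h with molar excesses of the competitor. The probe was then added at 1:1 molar ratio for another 24 h, with the competitor kept in the buffer. Cysteines capped with iodoacetamide, followed by tryptic digestion and LC-MS/MS of Cys-47 modification.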

[14] = Cytotoxicity against rat H42E cells expressing ARE8L assessed as cellular ATP level after 24 hrs by Celltiter-Glo luminescent cell viability assay; format: cell-based
Method in brief: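 H4IIE-ARE8L rat hepatoma cells grown in DMEM with 10% FBS, glutamine, HEPES and non-essential amino acids, and exposed 24 h to compounds at 0.5% DMSO. Cellular ATP measured by CellTiter-Glo luminescence and expressed relative to vehicle. Mean ± S.D., n=4.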

[15] = biological target: Kelch-like ECH-associated protein 1 (Mus musculus) (UniProt Q9Z2X8); experiment: Binding affinity to recombinant mouse poly His-tagged Keap1 expressed in Escherichia coli assessed as chemical modification of Cys-273 residue incubated up to 24 hrs by LC-MS/MS analysis; method in brief: as §1
[16] = biological target: Kelch-like ECH-associated protein 1 (Mus musculus) (UniProt Q9Z2X8); experiment: Binding affinity to recombinant mouse poly His-tagged Keap1 expressed in Escherichia coli assessed as chemical modification of Cys-613 residue incubated up to 24 hrs by LC-MS/MS analysis; method in brief: as §1
[17] = biological target: Kelch-like ECH-associated protein 1 (Mus musculus) (UniProt Q9Z2X8); experiment: Binding affinity to mouse V5-tagged Keap1 expressed in HEK293T cells assessed as chemical modification of Cys-288 residue at 100 uM incubated for by LC-MS/MS analysis; format: cell-based; settings: HEK-293T; method in brief: as §3
[18] = biological target: Kelch-like ECH-associated protein 1 (Mus musculus) (UniProt Q9Z2X8); experiment: Binding affinity to recombinant mouse poly His-tagged Keap1 expressed in Escherichia coli assessed as chemical modification of Cys-489 residue incubated up to 24 hrs by LC-MS/MS analysis; method in brief: as §1
[19] = biological target: T1, Nuclear factor erythroid 2-related factor 2 (Rattus norvegicus); experiment: Stabilization of NRF2 in rat H42E cells expressing ARE8L at 0.01 to 30 nM after 1 hr by Western blot analysis; format: cell-based
Method in brief: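 H4IIE-ARE8L cells exposed 1 h to the compound. Nrf2 protein accumulation detected by immunoblot. DMSO (0.5%) served as negative control and MG132 (10 μM) as positive control. Representative of n=3 independent experiments.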

[20] = biological target: Glutathione S-transferase P (Homo sapiens) (UniProt P09211); experiment: Binding affinity to recombinant human poly His-tagged GSTP1 expressed in Escherichia coli assessed as chemical modification at Cys-47 at 10:1 compound:protein molar ratio after 1 hr by LC-MS/MS analysis; method in brief: as §1
[21] = biological target: T1, Nuclear factor erythroid 2-related factor 2 (Rattus norvegicus); experiment: Induction of NRF2 activation in rat H42E cells expressing ARE8L assessed as increase in reporter transgene activity after 24 hrs by luminescence assay; format: cell-based; method in brief: as §2

- Activity [1]: inactive
- CD [4]: 0.0005 µM
- Activity [19]: Active
- Activity [8]: inactive
- Activity [12]: inactive
- Activity [20]: Active
- Activity [15]: inactive
- Activity [16]: inactive
- Activity [18]: inactive
Compound: COC(=O)[C@]12CCC(C)(C)C[C@H]1[C@H]1C(=O)C=C3[C@@]4(C)C=C(C#N)C(=O)C(C)(C)[C@@H]4CC[C@@]3(C)[C@]1(C)CC2 [BARDOXOLONE METHYL]
- Activity [3]: 5.81 ppm
- Activity [10]: 5.85 ppm
- IC50 [14]: 1.4 µM

- CD [4]: 0.009 µM
Compound: COC(=O)[C@]12CCC(C)(C)C[C@H]1[C@H]1C(=O)C=C3[C@@]4(C)CC(C#N)C(=O)C(C)(C)[C@@H]4CC[C@@]3(C)[C@]1(C)CC2 (some centres undefined)
- Activity [2]: inactive
- Activity [10]: inactive

- CD [4]: 0.9 µM
- Activity [21]: Dose-dependent effect
Compound: COC(=O)[C@]12CCC(C)(C)C[C@H]1[C@H]1C(=O)C=C3[C@@]4(C)C=CC(=O)C(C)(C)[C@@H]4CC[C@@]3(C)[C@]1(C)CC2

- CD [4]: 1.2 µM
Compound: COC(=O)[C@]12CCC(C)(C)C[C@H]1[C@H]1C(=O)C=C3[C@@]4(C)CCC(=O)C(C)(C)[C@@H]4CC[C@@]3(C)[C@]1(C)CC2

The next lines start with the compound.

Compound: COC(=O)[C@]12CCC(C)(C)C[C@H]1[C@H]1C(=O)C=C3[C@@]4(C)[C@H]5O[C@@]5(C#N)C(=O)C(C)(C)[C@@H]4CC[C@@]3(C)[C@]1(C)CC2
- Activity [1]: Dose-dependent effect
- Activity [2]: 5.15 ppm
- Activity [3]: inactive
- CD [4]: 0.002 µM
- Activity [5]: Active
- Activity [6]: Active
- Activity [7]: Active
- Activity [8]: Dose-dependent effect
- Activity [9]: Active
- Activity [10]: inactive
- Activity [11]: Active
- Activity [12]: Dose-dependent effect
- Activity [13]: inactive
- IC50 [14]: 4.3 µM
- Activity [15]: Dose-dependent effect
- Activity [16]: Dose-dependent effect
- Activity [17]: Active
- Activity [18]: Dose-dependent effect

Compound: COC(=O)[C@]12CCC(C)(C)C[C@H]1[C@H]1C(=O)C=C3[C@@]4(C)CC[C@H](OC(C)=O)C(C)(C)[C@@H]4CC[C@@]3(C)[C@]1(C)CC2
- CD [4]: 17.6 µM

Compound: COC(=O)[C@]12CCC(C)(C)C[C@H]1[C@H]1C(=O)C=C3[C@@]4(C)[C@H]5O[C@H]5C(=O)C(C)(C)[C@@H]4CC[C@@]3(C)[C@]1(C)CC2
- CD [4]: 15.4 µM
- Activity [21]: Dose-dependent effect
